Compound activity from PubChem.
COUP-TFII inh: blocks human COUP-TFII nuclear receptor; P24468; HEK293T NGFI-A luciferase reporter, luminescence; inhibition, % at 8.6 µM; 370,000 tested, 0.7% active;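 active means inhibition above a per-plate cutoff, mean inhibition of test wells between control levels plus 3 SD, cut at about 38% in these data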;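 further: cells cotransfected with COUP-TFII expression vector driving the NGFI-A reporter; 0% = median of COUP-TF2 test wells and 100% = reporter-only cells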
NR2E3 ag-1: agonists of human nuclear receptor NR2E3. 320,000 tested, 0.12% active. inhibition of corepressor binding, % at 4.78 µM. Q9Y5X4. GST-NR2E3/biotin-RetCOR TR-FRET, 1536-well;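 active means percent inhibition above the cutoff of mean plus 3 SD of all tested compounds, set per screening campaign, cut at about 20% in these data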;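 further: 0% = DMSO wells and 100% = biotin wells as full block of FRET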
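System: GST-tagged NR2E3 plus biotinylated RetCOR corepressor; Amount: 1.35 nM GST-tagged NR2E3 final; Dosing: single nominal compound dose of 4.8 µM; Schedule: 5 h incubation at 4 °C; Technique: TR-FRET with europium anti-GST and streptavidin-D2, 340 nm excitation; Controls: biotin wells as high control, 0.6% DMSO wells as low control.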
CHT allo act: human CHT allosteric activation | Q9GZV3 | AID 488977 | 310,000 tested, 0.49% active | B-score at 10 µM | CHT-expressing cells, membrane potential dye, choline EC20; stronger effect = higher value; LV-AA mutant CHT in HEK293 cells;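 active means initial fluorescence not abnormally high and integrated response B-score, plate-corrected, over 3 SD above library mean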
NR2E3 ag-2: agonists of human NR2E3 nuclear receptor; inhibition of corepressor binding, % at 3.98 µM; AID 602229; 360,000 tested, 0.35% active; CHO-S Gal4-NCOR/VP16-NR2E3 two-hybrid, luciferase;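 active means inhibition above the mean of all tested compounds plus 3 SD, cut at about 70% in these data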;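 further: 0% = DMSO with NR2E3 transfected cells and 100% = cells lacking NR2E3 construct; higher means lower luciferase signal from less NR2E3 corepressor binding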
CHT inh: inhibits the human high affinity choline transporter; CHT-expressing cells, membrane potential dye, choline response; stronger effect = lower value; 310,000 tested, 0.86% active; Q9GZV3; B-score at 10 µM;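 active means B-score over 3 SD under the library average, and starting fluorescence ratio not unusually high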;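 further: choline stimulus applied at its EC90 after an EC20 pre-addition; B-score computed on integrated fluorescence ratio after choline addition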
GalR3 antagonist: blocks the human galanin receptor 3; O60755; HEK293 GalR3-CNG cAMP membrane potential fluorescence; galR3 body fused to GalR1 C-terminus; inhibition, % at 3 µM; 360,000 tested, 0.44% active; AID 651719;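 active means inhibition above the screen-wide average plus 3 SD, cut at about 13% in these data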;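 further: forskolin and galanin both at EC90 stimulate the cells; cAMP rise reported by CNG channel membrane potential dye signal; 0% = forskolin plus galanin with DMSO and 100% = forskolin alone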
Target sequence (O60755 1-299 limits assumed): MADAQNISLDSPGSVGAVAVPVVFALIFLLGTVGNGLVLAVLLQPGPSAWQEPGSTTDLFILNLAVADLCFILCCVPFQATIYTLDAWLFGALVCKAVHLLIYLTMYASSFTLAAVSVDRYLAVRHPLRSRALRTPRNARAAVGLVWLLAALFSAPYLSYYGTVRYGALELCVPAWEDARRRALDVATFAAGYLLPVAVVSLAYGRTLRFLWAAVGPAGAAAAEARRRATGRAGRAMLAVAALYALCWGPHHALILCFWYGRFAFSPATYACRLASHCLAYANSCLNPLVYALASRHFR
NR2E3 ag conf: NR2E3 agonism confirmed in two-hybrid assay. shares compounds with NR2E3 ag-2. AID 624378. inhibition, % at 3.98 µM. CHO-S mammalian two-hybrid NR2E3-NCOR, luciferase luminescence. 2,300 tested, 51% active;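 active means average inhibition above a cutoff equal to the mean inhibition of all tested compounds plus one SD, cut at about 70% in these data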;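 further: 0% = DMSO in NR2E3 cells and 100% = DMSO in cells lacking NR2E3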
GAL4-VP16 luc: reduces GAL4-VP16 reporter signal in NR2E3 counterscreen | shares compounds with NR2E3 ag-2 | CHO-S GAL4-VP16 luciferase reporter, luminescence | inhibition, % at 3.98 µM | 2,300 tested, 29% active | AID 624379;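 active means mean inhibition above a cutoff equal to the average over all tested compounds plus one standard deviation, cut at about 70% in these data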;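 further: luciferase from a UAS reporter driven by GAL4-VP16 transactivation; 0% = DMSO with VP16-transfected cells and 100% = DMSO with cells lacking VP16; higher means less reporter light so more repression of VP16 activity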
GalR3 antag conf: GalR3 (human) antagonism, confirmation | shares compounds with GalR3 antagonist | HEK293 GalR3 CNG cAMP biosensor, membrane potential fluorescence; galR3 fused to GalR1 carboxy tail; challenged with forskolin and galanin at EC90 | 1,600 tested, 59% active | inhibition, % at 3 µM | AID 652245;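 active means inhibition above the primary screen's cutoff, the mean inhibition of all screened compounds plus 3 SD, cut at about 13% in these data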;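 further: 0% = forskolin plus galanin and 100% = forskolin alone with DMSO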
CNG parental: acts as nonspecific agonist in parental HEK-CNG cells | shares compounds with GalR3 antagonist | HEK293-CNG parental cells, cAMP membrane potential fluorescence; normalised: DMSO wells 0%, forskolin wells 100% | activation, % at 3 µM | 1,600 tested, 10% active | AID 652268; in the data active means activation above about 1.3%
Gal4-VP16 ctr: inhibits VP16 reporter, flagging COUP-TFII antagonist hits | 2,500 tested, 25% active | HEK293 Gal4-VP16 luciferase reporter, luminescence | AID 687007 | inhibition, % at 8.5 µM | shares compounds with COUP-TFII inh; in the data active means inhibition above about 13%
NR2F2 inh conf: confirmation of human COUP-TFII (NR2F2) inhibitors | shares compounds with COUP-TFII inh | HEK293 NGFI-A luciferase reporter, luminescence | inhibition, % at 8.5 µM | 2,500 tested, 45% active | AID 687008;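 active means mean inhibition over three repeats above a set limit taken from the earlier primary screen, cut at about 38% in these data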;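 further: 100% = cells given the luciferase reporter alone without the COUP-TF2 vector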
The depositor's hits bear a star; i = inactive; x = no result shown. Shown are actives, neighbours in structure and some others; about 2.3% of the full set was active somewhere.

SMILES	COUP-TFII inh	NR2E3 ag-1	CHT allo act	NR2E3 ag-2	CHT inh	GalR3 antagonist	NR2E3 ag conf	GAL4-VP16 luc	Gal4-VP16 ctr	NR2F2 inh conf	others
O=c1ccsc2ccccc12	-3.4	x	x	11.9	x	-2.1	x	x	x	x
Clc1ccc(OCCN2CCN(c3ncnc4sccc34)CC2)cc1	70.2*	-1.8	i	89.2*	i	93.0*	97.5*	92.8*	0.8	63.5*	GalR3 antag conf=107.0*;CNG parental=-0.2
O=S1(=O)c2ccc(Br)cc2OC[C@@H](c2ccccc2)N1Cc1cn(Cc2ccccc2)nn1	-1.7	x	x	x	x	x	x	x	x	x
Cc1ccc(-n2c(SCC(=O)Nc3ccc(Oc4ccccc4)cc3)nnc2-c2ccco2)cc1	0.8	x	x	x	x	x	x	x	x	x
CCOC(=O)[C@]12CCCC=C1N(Cc1ccc(OC)cc1)C(=O)[C@@H]2CC(=O)N1CCN(C(=O)C2CC2)CC1	16.5	x	x	x	x	x	x	x	x	x
COc1cc(S(=O)(=O)NCc2ccncc2)ccc1Br	56.3*	3.9	i	94.5*	i	63.1*	78.4*	68.5	7.7	43.5*	GalR3 antag conf=90.1*;CNG parental=-0.3
Nc1ccc(-c2cc3ccccc3oc2=O)cc1	87.8*	-1.4	i	51.5	i	-10.6	58.1	51.4	81.3*	79.6*
Nc1nc(F)nc2c1ncn2[C@@H]1O[C@H](CO)[C@@H](O)[C@H]1O	81.8*	3.2	i	103.3*	i	-8.2	99.9*	99.0*	54.7*	65.4*
CC(=O)c1cccc(N=c2scc(-c3ccc(S(=O)(=O)N4CCOCC4)cc3)n2CCO)c1	59.9*	-0.7	i	68.0	i	114.2*	81.5*	77.1*	3.9	64.5*
Clc1ccc(-c2noc(CSc3nnc(-c4ccncc4)n3-c3ccccc3)n2)cc1	64.8*	4.1	i	63.8	i	-6.0	61.5	30.6	-3.3	12.7
O=C(Nc1cccc(Cl)c1)OCCN1CCCC12CCC(c1ccccc1)CC2 (stereo not given)	3.2	x	x	x	x	x	x	x	x	x
CCOC(=O)c1c(NC(=O)CC)sc2c1CCN(Cc1ccccc1)C2	9.4	2.6	i	7.2	i	x	x	x	x	x
COc1ccccc1-c1nn2c(=O)cc(C)nc2s1	-12.1	-0.6	i	-30.3	i	-5.3	x	x	x	x
COc1ccc(CN(CCN2CCOCC2)C(=O)c2cc(F)ccc2C)cc1OC	-11.4	x	x	x	x	x	x	x	x	x
CCC(Sc1nc2ccccc2[nH]1)C(=O)Nc1cc(C)on1 (stereo not given)	6.6	3.7	i	-15.2	i	-2.2	x	x	x	x
Cc1ccc(S(=O)(=O)NCc2ccncc2)cc1C	60.1*	4.1	i	61.5	i	87.8*	91.7*	76.4*	14.8*	57.0*	GalR3 antag conf=104.9*;CNG parental=-0.5
c1ccc(CN2CCN(c3nc(N4CCOCC4)c4ccccc4n3)CC2)cc1	6.5	0.1	i	-40.0	i	-7.2	x	x	x	x
O=C(CCCc1ccccc1)c1ccc2c(c1)OCCO2	84.8*	1.9	i	64.2	i	-9.9	21.2	12.3	48.9*	89.5*
